Results on nine molecules are retold here after ChEMBL document CHEMBL1125297, “Synthesis and biologic activity of 2'-fluoro-2-halo derivatives of 9-beta-D-arabinofuranosyladenine” (J Med Chem, 1992).

Assay [1] deals with CCRF-CEM. Nature of the assay: Compound was tested for cytotoxicity against CCRF-CEM cell lines. Format: functional, cell-based. The conditions noted are these: Homo sapiens. The procedure, abridged: (§1)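 Cell-proliferation assay run against each named cell line. The value is the concentration that holds proliferation at 50% of untreated controls.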
Assay [2] relates to HEp-2. Description: Compound was tested for cytotoxicity against HEp-2 cell lines. Format: functional, cell-based. The conditions noted are these: Homo sapiens. The method in brief:
as §1

Assay [3] concerns K562. Nature of the assay: Compound was tested for cytotoxicity against K562 cell lines. The format is functional, cell-based. As to conditions: Homo sapiens. The method in brief:
as §1

Assay [4] relates to L1210. Nature of the assay: Compound was tested for cytotoxicity against L1210 cell lines. The format is functional, cell-based. As to conditions: Mus musculus. The method in brief: as §1
The subject of assay [5] is Mus musculus. Nature of the assay: In Vivo increase in life span of dying mice implanted ip with 10E6 P388 leukemia, after ip administration of 100 mg/kg. Format: functional. The conditions noted are these: route intraperitoneal. The method in brief:
(§2)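 CD2F1 mice implanted ip with 10⁶ P388 leukemia cells on day 0. Treatment ip, doses given as mg/kg per dose and kept at or below the LD10. Read-out is increase in life span against untreated controls.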

Assay [6] concerns Mus musculus. Description: In Vivo increase in life span of dying mice implanted ip with 10E6 P388 leukemia, after ip administration of 25 mg/kg. The format is functional. As to conditions: route intraperitoneal. The method in brief:
as §2

In assay [7] the test system is Mus musculus. Nature of the assay: Log chance in viable tumor cells population was measured after intraperitoneal administration of 100 mg/kg. The format is functional. The procedure, abridged: (§3)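 CD2F1 mice were implanted ip with 10⁶ P388 leukemia cells on day 0, then treated ip. Doses are mg/kg per dose, kept at or below LD₁₀. Read-out is the log change in viable tumor cells from start to end of therapy, based on the median day of death among the animals that died.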

In assay [8] the test system is Mus musculus. Nature of the assay: Log chance in viable tumor cells population was measured after intraperitoneal administration of 25 mg/kg. The format is functional. The method in brief:
as §3

The test system of assay [9] is Mus musculus. Description: Tumor-free survivors of P388 leukemia infected mice was measured after ip administration of 100 mg/kg in 3 mice. The format is functional. The conditions noted are these: route intraperitoneal. The method in brief:
(§4)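 CD2F1 mice received 10⁶ P388 leukemia cells ip on day 0 and were then dosed ip in mg/kg per dose, at or below the LD10. Tumor-free survivors were scored among the treated group.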

The test system of assay [10] is Mus musculus. Description: Tumor-free survivors of P388 leukemia infected mice was measured after ip administration of 25 mg/kg in 6 mice. The format is functional. The conditions noted are these: route intraperitoneal. The method in brief:
as §4

Assay [11] relates to Mus musculus. Description: In Vivo increase in life span of dying mice implanted ip with 10E6 P388 leukemia, after ip administration of 20 mg/kg. As to conditions: route intraperitoneal. Format: functional. The method in brief:
as §2

Assay [12] relates to Mus musculus. Nature of the assay: In Vivo increase in life span of dying mice implanted ip with 10E6 P388 leukemia, after ip administration of 200 mg/kg. Format: functional. The conditions noted are these: route intraperitoneal. The method in brief:
as §2

Assay [13] concerns Mus musculus. Nature of the assay: Log chance in viable tumor cells population was measured after intraperitoneal administration of 200 mg/kg. Format: functional. The method in brief: as §3
Assay [14] relates to Mus musculus. Description: Log chance in viable tumor cells population was measured after intraperitoneal administration of 20 mg/kg. Format: functional. The method in brief: as §3
The test system of assay [15] is Mus musculus. Nature of the assay: Tumor-free survivors of P388 leukemia infected mice was measured after ip administration of 100 mg/kg in 5 mice. Format: functional. The conditions noted are these: route intraperitoneal. The method in brief:
as §4

Assay [16] deals with Mus musculus. Nature of the assay: Tumor-free survivors of P388 leukemia infected mice was measured after ip administration of 20 mg/kg in 6 mice. Format: functional. The conditions noted are these: route intraperitoneal. The procedure, abridged:
as §4

For assay [17], the system named is Mus musculus. Nature of the assay: Tumor-free survivors of P388 leukemia infected mice was measured after ip administration of 200 mg/kg in 3 mice. The format is functional. The conditions noted are these: route intraperitoneal. The method in brief:
as §4

In assay [18] the test system is Mus musculus. Nature of the assay: Tumor-free survivors of P388 leukemia infected mice was measured after ip administration of 25 mg/kg in 5 mice. The format is functional. The conditions noted are these: route intraperitoneal. The method in brief: as §4
Assay [19] deals with Mus musculus. Description: In Vivo increase in life span of dying mice implanted ip with 10E6 P388 leukemia, after ip administration of 30 mg/kg. The format is functional. As to conditions: route intraperitoneal. The method in brief: as §2
The subject of assay [20] is Mus musculus. Description: In Vivo increase in life span of dying mice implanted ip with 10E6 P388 leukemia, after ip administration of 50 mg/kg. The format is functional. The conditions noted are these: route intraperitoneal. The procedure, abridged:
as §2

The test system of assay [21] is Mus musculus. Nature of the assay: Tumor-free survivors of P388 leukemia infected mice was measured after ip administration of 50 mg/kg in 6 mice. The format is functional. As to conditions: route intraperitoneal. The procedure, abridged:
as §4

The subject of assay [22] is Mus musculus. Description: Tumor-free survivors of P388 leukemia infected mice was measured after ip administration of 200 mg/kg in 6 mice. The format is functional. As to conditions: route intraperitoneal. The procedure, abridged:
as §4

The test system of assay [23] is Mus musculus. Nature of the assay: Log change in viable tumor cells population was measured at end of therapy when compared to start of therapy at dose 200 mg/kg. The format is functional. The procedure, abridged: as §3
Assay [24] deals with Mus musculus. Nature of the assay: Log change in viable tumor cells population was measured at end of therapy when compared to start of therapy at dose 30 mg/kg. The format is functional. The procedure, abridged:
as §3

Assay [25] has as its system Mus musculus. Nature of the assay: Log change in viable tumor cells population was measured at end of therapy when compared to start of therapy at dose 50 mg/kg. The format is functional. The procedure, abridged:
as §3

Assay [26] deals with Mus musculus. Nature of the assay: Tumor-free survivors of P388 leukemia infected mice was measured after ip administration of 30 mg/kg in 6 mice. The format is functional. As to conditions: route intraperitoneal. The procedure, abridged:
as §4

Some results are limits rather than exact numbers.

For orientation: IC50 means the concentration at which inhibition is half-maximal. Usually ILS stands for how much longer treated animals lived than controls. Low values mean a small benefit in survival, high ones a large benefit in survival.

`Nc1nc(F)nc2c1ncn2[C@@H]1O[C@H](CO)[C@@H](O)[C@@H]1F`: the half-inhibitory concentration (IC50) in [1] was 140 nM; in assay [2] it was 340 nM; in assay [3] it was 300 nM; in assay [4], 380 nM. For the same molecule, in assay [5], the ILS at 100 mg/kg is 63%. In assay [6], this molecule yielded an increase in lifespan (ILS) at 25 mg/kg of 81%. In addition, the figures for the Log change in [7] and in [8] were -1.8 and -0.1, respectively. The Tumor free survivors in assay [9] and in assay [10] was 0 throughout.
As for `Nc1nc(Cl)nc2c1ncn2[C@@H]1O[C@H](CO)[C@@H](O)[C@@H]1F` [CLOFARABINE], the IC50 was found to be 50 nM in assay [1], 12 nM in assay [2], 3 nM in assay [3] and 230 nM in assay [4]. Further, the ILS at 100 mg/kg in assay [5] is 38%. The increase in lifespan (ILS) at 20 mg/kg in assay [11] amounted to 220%. This molecule also registered an ILS at 200 mg/kg in assay [12] of 59%. In assay [6], the increase in life span (ILS) at 25 mg/kg came to 118%. Also, the Log change is reported as -1.6 in assay [13], -0.3 in assay [7], -6.6 in assay [14] and -2.8 in assay [8]. The Tumor free survivors in assay [15] came to 0; in assay [16] it was 1; in assay [17], 0; in assay [18] it was 0.
As to `Nc1nc(Cl)nc2c1ncn2[C@@H]1O[C@H](CO)[C@@H](O)[C@H]1O`, the IC50 was 10000 nM in [1], 3000 nM in assay [2] and below 3000 nM in assay [4].
Taken in the same sequence, the figures for `Nc1nc(Cl)nc2c1ncn2[C@H]1C[C@H](O)[C@@H](CO)O1` [CLADRIBINE] were 3 nM, 30 nM and 70 nM.
Taken in the same sequence, the figures for `Nc1nc(Br)nc2c1ncn2[C@H]1C[C@H](O)[C@@H](CO)O1` were 20 nM, 20 nM and 900 nM.
As to `Nc1nc(Br)nc2c1ncn2C1O[C@H](CO)[C@@H](O)[C@H]1O` (some centres not stated), the IC50 came out at 4000 nM in assay [2] and 3000 nM in [4].
Regarding `Nc1nc(F)nc2c1ncn2[C@@H]1O[C@H](CO)[C@@H](O)[C@@H]1O` [FLUDARABINE], the 50% inhibitory concentration (IC50) was determined as 400 nM in assay [1], 9000 nM in assay [2], 150 nM in assay [3] and 3000 nM in assay [4].
Turning to `Nc1nc(Br)nc2c1ncn2[C@@H]1O[C@H](CO)[C@@H](O)[C@H]1F`, the IC50 in [1] amounted to 20 nM; in [2], 220 nM; in [3], 50 nM; in [4], 260 nM. The molecule also yielded an ILS at 200 mg/kg in assay [12] of 33%. In assay [19], the ILS at 30 mg/kg was found to be 100%. Further, the ILS at 50 mg/kg in assay [20] was 41%. Further, the Tumor free survivors in [21], in [22] and in assay [26] was 0 in each case. The Log change is reported as 0.1 in assay [23], -1 in assay [24] and 1.6 in [25].
Regarding `Nc1nc(F)nc2c1ncn2[C@H]1C[C@H](O)[C@@H](CO)O1`, the half-maximal inhibitory concentration (IC50) was determined as 200 nM in [1], 200 nM in [2] and 900 nM in [4].
